Measured values: ChEMBL document CHEMBL4387734, “Design and synthesis of a novel series of cyanoindole derivatives as potent γ-secretase modulators” (Bioorg Med Chem Lett, 2019)
In brackets after ≈: the same amount, converted by molar mass.

How the values were obtained:
[1] = Inhibition of gamma secretase in mouse Neuro2 cells expressing endogenous levels of amyloid precursor protein assessed as reduction in Abeta42 levels incubated for 18 hrs by sandwich ELISA; format: cell-based
Procedure, shortened: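 IC50 as concentration reducing Aβ42 by 50%; mean of at least 2 determinations; mouse assay.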

[2] = Drug concentration in mouse brain at 30 mg/kg, po measured after 4 hrs by LC/MS/MS method; format: ADME, organism-based; conditions: read-out: Drug uptake
Procedure, shortened: (§1)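 Mice dosed orally at 30 mg/kg; plasma and brain sampled 4 h post-dose; compound quantified by qualified research LC–MS/MS; brain/plasma ratio at 4 h.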

[3] = Drug concentration in mouse plasma at 30 mg/kg, po measured after 4 hrs by LC/MS/MS method; format: ADME, organism-based; procedure, shortened: as §1
Mus musculus [4] = assay: In vivo inhibition of gamma secretase in mouse assessed as assessed as reduction in Abeta42 levels in brain at 30 mg/kg, po measured after 4 hrs relative to control; format: functional
[5] = Free drug concentration in mouse brain; format: ADME, tissue-based; conditions: in vivo
Procedure, shortened: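 Free brain concentration calculated as fu,b × total brain level (μM), mouse 30 mg/kg p.o., 4 h.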

[6] = Lipophilicity, log P of the compound; format: physicochemical; conditions: octanol/water
[7] = Metabolic stability in human liver microsomes assessed as compound metabolism at 1 uM incubated for 15 mins; format: ADME, Microsome; conditions: read-out: Drug metabolism
Procedure, shortened: (§2)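 Compound at 1 μM incubated 15 min with human, mouse or dog liver microsomes; percent metabolized reported.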

[8] = Metabolic stability in mouse liver microsomes assessed as compound metabolism at 1 uM incubated for 15 mins; format: ADME, Microsome; conditions: read-out: Drug metabolism; procedure, shortened: as §2
[9] = Metabolic stability in dog liver microsomes assessed as compound metabolism at 1 uM incubated for 15 mins; format: ADME, Canis lupus familiaris, Microsome; conditions: read-out: Drug metabolism; procedure, shortened: as §2
Cytochrome P450 2D6 = Cytochrome P450 2D6 (Homo sapiens, UniProt P10635); assay: Inhibition of CYP2D6 (unknown origin); format: ADME
Cytochrome P450 2D6, sequence (P10635 whole entry): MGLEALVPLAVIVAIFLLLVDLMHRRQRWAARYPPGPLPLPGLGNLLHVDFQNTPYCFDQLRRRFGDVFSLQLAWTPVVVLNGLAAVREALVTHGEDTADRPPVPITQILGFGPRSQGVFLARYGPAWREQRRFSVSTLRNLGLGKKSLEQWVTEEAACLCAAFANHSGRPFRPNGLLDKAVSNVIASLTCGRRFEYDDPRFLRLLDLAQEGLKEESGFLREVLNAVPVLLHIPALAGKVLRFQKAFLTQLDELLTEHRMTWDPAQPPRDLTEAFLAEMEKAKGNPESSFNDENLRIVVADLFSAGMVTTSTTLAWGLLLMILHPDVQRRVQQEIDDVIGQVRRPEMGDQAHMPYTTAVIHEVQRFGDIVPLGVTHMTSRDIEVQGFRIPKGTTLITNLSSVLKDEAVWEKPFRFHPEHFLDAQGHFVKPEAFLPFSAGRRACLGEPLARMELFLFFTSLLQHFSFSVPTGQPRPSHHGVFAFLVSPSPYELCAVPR

Cytochrome P450 2C9 = Cytochrome P450 2C9 (Homo sapiens, UniProt P11712); assay: Inhibition of CYP2C9 (unknown origin); format: ADME
Cytochrome P450 2C9, sequence (P11712 whole entry): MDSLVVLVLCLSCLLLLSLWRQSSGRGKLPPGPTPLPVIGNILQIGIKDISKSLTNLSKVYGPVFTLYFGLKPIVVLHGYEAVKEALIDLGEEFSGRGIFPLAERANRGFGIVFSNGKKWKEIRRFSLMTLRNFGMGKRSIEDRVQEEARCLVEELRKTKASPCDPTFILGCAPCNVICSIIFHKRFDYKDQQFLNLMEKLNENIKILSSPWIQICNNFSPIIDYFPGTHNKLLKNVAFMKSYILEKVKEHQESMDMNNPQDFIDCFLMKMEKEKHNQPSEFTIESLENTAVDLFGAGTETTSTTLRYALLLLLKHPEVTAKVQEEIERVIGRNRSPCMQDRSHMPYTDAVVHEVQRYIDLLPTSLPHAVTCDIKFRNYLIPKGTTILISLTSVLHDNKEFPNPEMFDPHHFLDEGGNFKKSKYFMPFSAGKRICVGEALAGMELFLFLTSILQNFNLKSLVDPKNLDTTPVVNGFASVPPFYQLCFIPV

Cytochrome P450 2C19 = Cytochrome P450 2C19 (Homo sapiens, UniProt P33261); assay: Inhibition of CYP2C19 (unknown origin); format: ADME
Cytochrome P450 2C19, sequence (P33261 whole entry): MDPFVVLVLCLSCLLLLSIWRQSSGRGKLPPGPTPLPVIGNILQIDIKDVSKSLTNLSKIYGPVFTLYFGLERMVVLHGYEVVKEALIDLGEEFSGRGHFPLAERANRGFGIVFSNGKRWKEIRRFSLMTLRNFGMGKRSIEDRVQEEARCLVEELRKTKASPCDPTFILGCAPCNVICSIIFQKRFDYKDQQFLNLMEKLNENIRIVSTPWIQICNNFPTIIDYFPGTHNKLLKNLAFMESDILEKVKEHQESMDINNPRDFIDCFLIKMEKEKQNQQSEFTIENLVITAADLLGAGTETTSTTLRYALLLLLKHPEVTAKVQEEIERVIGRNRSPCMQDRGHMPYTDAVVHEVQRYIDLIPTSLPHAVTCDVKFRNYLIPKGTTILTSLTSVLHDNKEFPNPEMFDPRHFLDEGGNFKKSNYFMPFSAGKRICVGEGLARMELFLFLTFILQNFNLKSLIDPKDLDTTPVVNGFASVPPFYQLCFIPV

[10] = biological target: Voltage-gated inwardly rectifying potassium channel KCNH2 (Homo sapiens, UniProt Q12809); assay: Inhibition of human ERG by receptor binding assay
Voltage-gated inwardly rectifying potassium channel KCNH2, sequence (Q12809 whole entry): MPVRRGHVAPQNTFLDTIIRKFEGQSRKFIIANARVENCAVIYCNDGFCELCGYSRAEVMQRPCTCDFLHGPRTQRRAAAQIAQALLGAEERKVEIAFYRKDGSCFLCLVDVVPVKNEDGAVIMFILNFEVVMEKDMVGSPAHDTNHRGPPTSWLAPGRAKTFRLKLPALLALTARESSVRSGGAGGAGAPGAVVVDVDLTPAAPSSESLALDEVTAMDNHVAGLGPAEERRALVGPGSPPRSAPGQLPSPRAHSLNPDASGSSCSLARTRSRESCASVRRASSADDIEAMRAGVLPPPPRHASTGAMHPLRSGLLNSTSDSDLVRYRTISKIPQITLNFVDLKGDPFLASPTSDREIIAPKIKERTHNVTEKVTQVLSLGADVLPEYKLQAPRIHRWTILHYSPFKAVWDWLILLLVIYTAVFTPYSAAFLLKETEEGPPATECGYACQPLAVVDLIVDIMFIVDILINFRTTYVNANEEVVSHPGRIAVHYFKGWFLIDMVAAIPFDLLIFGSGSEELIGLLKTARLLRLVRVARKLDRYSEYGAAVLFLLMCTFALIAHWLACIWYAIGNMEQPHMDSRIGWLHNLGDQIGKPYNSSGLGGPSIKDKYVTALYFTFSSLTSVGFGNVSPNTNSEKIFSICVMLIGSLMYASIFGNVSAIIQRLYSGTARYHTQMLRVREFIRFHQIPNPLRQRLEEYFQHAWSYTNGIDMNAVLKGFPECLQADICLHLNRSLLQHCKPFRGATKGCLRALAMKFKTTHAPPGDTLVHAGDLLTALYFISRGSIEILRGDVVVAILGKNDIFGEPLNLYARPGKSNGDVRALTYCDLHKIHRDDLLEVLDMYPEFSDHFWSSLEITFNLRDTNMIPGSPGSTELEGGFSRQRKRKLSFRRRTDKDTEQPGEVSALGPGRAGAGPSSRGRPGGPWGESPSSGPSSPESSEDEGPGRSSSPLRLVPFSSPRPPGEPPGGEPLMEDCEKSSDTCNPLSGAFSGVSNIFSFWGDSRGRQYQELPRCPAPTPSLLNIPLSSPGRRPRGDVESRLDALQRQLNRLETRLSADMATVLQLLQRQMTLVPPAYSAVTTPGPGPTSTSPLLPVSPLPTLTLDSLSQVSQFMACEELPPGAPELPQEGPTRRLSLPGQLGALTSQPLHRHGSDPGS
Procedure, shortened: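 Receptor binding on human hERG channel; IC50 reported.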

hERG (KCNH2) = hERG (KCNH2) (Homo sapiens, UniProt Q12809); assay: Inhibition of human ERG assessed as inhibition of IKr current at 3 uM by patch express assay
hERG (KCNH2), sequence (Q12809 whole entry): as above
Procedure, shortened: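 Human ERG: percent inhibition of IKr current at 3 μM.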

[11] = Kinetic solubility of the compound in pH 7.4 buffer; format: physicochemical; conditions: read-out: Kinetic_solubility
Cytochrome P450 3A4 [12] = biological target: T1, Cytochrome P450 3A4 (Homo sapiens, UniProt P08684); assay: Activation of CYP3A4 (unknown origin) using midazolam; format: ADME
T1 sequence (P08684 whole entry): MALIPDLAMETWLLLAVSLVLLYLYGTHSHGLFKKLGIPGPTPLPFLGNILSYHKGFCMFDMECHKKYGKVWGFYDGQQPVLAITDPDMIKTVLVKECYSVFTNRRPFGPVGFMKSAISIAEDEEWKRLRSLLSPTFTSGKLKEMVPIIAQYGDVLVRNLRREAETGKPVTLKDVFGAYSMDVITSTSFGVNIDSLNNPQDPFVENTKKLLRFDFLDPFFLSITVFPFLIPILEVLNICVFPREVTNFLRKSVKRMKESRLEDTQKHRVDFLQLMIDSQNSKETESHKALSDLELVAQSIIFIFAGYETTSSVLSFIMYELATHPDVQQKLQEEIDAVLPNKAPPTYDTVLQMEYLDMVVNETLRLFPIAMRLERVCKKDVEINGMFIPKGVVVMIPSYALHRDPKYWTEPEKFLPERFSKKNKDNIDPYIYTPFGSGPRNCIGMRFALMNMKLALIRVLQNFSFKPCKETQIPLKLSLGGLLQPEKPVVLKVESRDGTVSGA

[13] = Ratio of drug concentration in brain to plasma of mouse at 30 mg/kg, po measured after 4 hrs by LC/MS/MS method; format: ADME, organism-based; conditions: read-out: BPR; procedure, shortened: as §1
[14] = Fraction of unbound in rat brain
Mus musculus [15] = assay: In vivo inhibition of gamma secretase in mouse increase in Abeta38 levels in brain at 30 mg/kg, po measured after 4 hrs relative to control; design: scale not given: the % may be the effect or the level left
Gamma-secretase = assay: Inhibition of gamma secretase in human SKNBE2 cells expressing human APP695 assessed as reduction in Abeta42 levels incubated for 18 hrs by sandwich ELISA
Cytochrome P450 3A4 [16] = biological target: T1, Cytochrome P450 3A4; assay: Inhibition of CYP3A4 (unknown origin) using midazolam; format: ADME
Cytochrome P450 1A2 = biological target: T2, Cytochrome P450 1A2 (Homo sapiens, UniProt P05177); assay: Inhibition of CYP1A2 (unknown origin); format: ADME
T2 sequence (P05177 whole entry): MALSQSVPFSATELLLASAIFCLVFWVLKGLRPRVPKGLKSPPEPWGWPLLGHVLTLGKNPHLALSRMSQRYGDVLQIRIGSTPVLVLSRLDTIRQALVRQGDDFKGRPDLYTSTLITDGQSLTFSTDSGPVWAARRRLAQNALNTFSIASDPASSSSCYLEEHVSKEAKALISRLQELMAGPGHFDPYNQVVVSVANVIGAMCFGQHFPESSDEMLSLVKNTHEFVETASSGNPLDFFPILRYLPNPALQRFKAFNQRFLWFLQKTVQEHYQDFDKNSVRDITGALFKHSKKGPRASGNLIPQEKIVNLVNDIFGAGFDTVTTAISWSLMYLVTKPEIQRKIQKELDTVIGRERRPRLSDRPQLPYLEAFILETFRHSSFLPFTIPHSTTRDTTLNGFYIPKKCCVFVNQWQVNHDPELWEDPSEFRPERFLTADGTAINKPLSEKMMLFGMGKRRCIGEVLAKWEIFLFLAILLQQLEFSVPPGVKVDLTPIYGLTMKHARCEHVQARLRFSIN

Cytochrome P450 2C8 = biological target: T3, Cytochrome P450 2C8 (Homo sapiens, UniProt P10632); assay: Inhibition of CYP2C8 (unknown origin); format: ADME
T3 sequence (P10632 whole entry): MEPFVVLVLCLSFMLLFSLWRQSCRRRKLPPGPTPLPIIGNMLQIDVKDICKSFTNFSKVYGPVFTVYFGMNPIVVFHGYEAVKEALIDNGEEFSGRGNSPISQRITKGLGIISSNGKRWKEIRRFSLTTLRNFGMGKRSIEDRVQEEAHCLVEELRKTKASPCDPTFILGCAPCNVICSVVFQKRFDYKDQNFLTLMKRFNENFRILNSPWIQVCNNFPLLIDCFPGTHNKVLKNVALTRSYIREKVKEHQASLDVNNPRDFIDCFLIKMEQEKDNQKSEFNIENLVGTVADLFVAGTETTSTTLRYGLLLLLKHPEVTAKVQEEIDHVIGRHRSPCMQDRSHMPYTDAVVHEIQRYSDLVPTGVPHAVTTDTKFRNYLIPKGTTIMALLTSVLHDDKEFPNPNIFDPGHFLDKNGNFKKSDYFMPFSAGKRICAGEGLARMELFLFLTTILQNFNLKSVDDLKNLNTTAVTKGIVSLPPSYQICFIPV

Canis familiaris [17] = assay: In vivo inhibition of gamma secretase in dog assessed as assessed as increase in Abeta38 levels in CSF at 10 mg/kg, po measured after 8 hrs relative to control; format: functional, Canis lupus familiaris; design: scale not given: the % may be the effect or the level left
[18] = Cmax in dog at 10 mg/kg, po after 1.6 hrs; format: ADME, organism-based, Canis lupus familiaris; design: dose 10 mg/kg, route oral; conditions: in vivo
Procedure, shortened: (§3)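 Dogs given single oral 10 mg/kg dose; plasma concentration followed to obtain Cmax and time of Cmax.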

[19] = Tmax in dog at 10 mg/kg, po; format: ADME, organism-based, Canis lupus familiaris; conditions: in vivo; procedure, shortened: as §3
[20] = Toxicity in dog assessed as effect on behavior at 10 mg/kg, po; format: organism-based, Canis lupus familiaris; conditions: in vivo
Procedure, shortened: (§4)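 Single oral 10 mg/kg dose in dog; behaviour and appearance observed; plasma liver enzymes ALT and AST monitored.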

[21] = Toxicity in dog assessed as effect on appearance at 10 mg/kg, po; format: organism-based, Canis lupus familiaris; conditions: in vivo; procedure, shortened: as §4
[22] = Toxicity in dog assessed as effect on ALT level at 10 mg/kg, po; format: organism-based, Canis lupus familiaris; conditions: in vivo; procedure, shortened: as §4
[23] = Toxicity in dog assessed as effect on AST level at 10 mg/kg, po; format: organism-based, Canis lupus familiaris; conditions: in vivo; procedure, shortened: as §4
Canis familiaris [24] = assay: In vivo inhibition of gamma secretase in dog assessed as assessed as reduction in Abeta42 levels in cerebrospinal fluid at 10 mg/kg, po measured after 8 hrs relative to control; conditions: Canis lupus familiaris

Q: Which IC50 [1] does the source give for `COc1nc(-c2nc(Nc3cc(F)cc(C(F)(F)F)c3)n(C)n2)ccc1-n1cnc(C)c1` here?
A: Its IC50 is 0.049 µM.

Q: And the concentration at 4 h [2]?
A: Its concentration at 4 h is 14 µM.

Q: And the concentration at 4 h [3]?
A: Its concentration at 4 h is 17.8 µM.

Q: And the inhibition in vivo at 30 mg/kg (Mus musculus [4])?
A: Its inhibition in vivo at 30 mg/kg is 55%.

Q: And the “Drug uptake(free)” value [5]?
A: Its value is 0.069 µM.

Q: What about the logP [6] of the same compound?
A: Its logP is 4.24.

Q: What about the metabolised at 0.25 h, 1 µM [7] of the same compound?
A: Its metabolised at 0.25 h, 1 µM is 4%.

Q: And the metabolised at 0.25 h, 1 µM [8]?
A: Its metabolised at 0.25 h, 1 µM is 0%.

Q: And the metabolised at 0.25 h, 1 µM [9]?
A: The metabolised at 0.25 h, 1 µM was 10%.

Q: And the IC50 (Cytochrome P450 2D6)?
A: Its IC50 is 16 µM.

Q: What about the IC50 (Cytochrome P450 2C9) of the same compound?
A: The IC50 was 12.3 µM.

Q: And the IC50 (Cytochrome P450 2C19)?
A: The IC50 was 22.1 µM.

Q: And the IC50 [10]?
A: Its IC50 is over 10 µM.

Q: What about the inhibition at 3 µM (hERG (KCNH2)) of the same compound?
A: Its inhibition at 3 µM is 52%.

Q: What about the solubility kinetic [11] of the same compound?
A: The solubility kinetic was 39 µM (≈ 17.4 µg/mL).

Q: What about the Activity (Cytochrome P450 3A4 [12]) of the same compound?
A: Its Activity is “Active”.

Q: What about the Kp at 4 h [13] of the same compound?
A: The Kp at 4 h was 0.8.

Q: What about the Fu [14] of the same compound?
A: The Fu was 0.5%.

Q: And the Activity (Mus musculus [15])?
A: Its Activity is 53%.

Q: What about the IC50 (Gamma-secretase) of the same compound?
A: Its IC50 is 0.019 µM.

Q: Which results are given for `COc1c(C#N)ccc2[nH]c(-c3cn4c(n3)[C@H](c3cccc(F)c3C)OCC4)cc12`?
A: IC50 [1]: 0.017 µM; concentration at 4 h [2]: 8.25 to 12 µM; concentration at 4 h [3]: 8.2 to 12.1 µM; inhibition in vivo at 30 mg/kg (Mus musculus [4]): 66%; Drug uptake(free) [5]: 0.026 µM; logP [6]: 4.19; metabolised at 0.25 h, 1 µM [7]: 18%; metabolised at 0.25 h, 1 µM [8]: 27%; metabolised at 0.25 h, 1 µM [9]: 29%; IC50 (Cytochrome P450 3A4 [16]): > 10 µM; IC50 (Cytochrome P450 2D6): 9.8 µM; IC50 (Cytochrome P450 2C9): 5.9 µM; IC50 (Cytochrome P450 2C19): 8.3 µM; IC50 (Cytochrome P450 1A2): > 10 µM; IC50 (Cytochrome P450 2C8): 1.3 µM; IC50 [10]: 5.29 µM; inhibition at 3 µM (hERG (KCNH2)): 31%; solubility kinetic [11]: 6 µM (≈ 2.41 µg/mL); Kp at 4 h [13]: 1.46; Activity (Canis familiaris [17]): 40%; Cmax [18]: 2.4 µM; Tmax [19]: 1.6 h; Activity [20]: Non-Toxic; Activity [21]: Non-Toxic; Activity [22]: Non-Toxic; Activity [23]: Non-Toxic; Fu [14]: 0.22%; Activity (Mus musculus [15]): 40%; IC50 (Gamma-secretase): 0.014 µM; inhibition in vivo at 10 mg/kg (Canis familiaris [24]): 37%
